Experimental data taken from ChEMBL document CHEMBL4689842, “EUbOPEN Chemogenomics Library wave 1” (2021).
Values joined by “and” are separate entries in the source; they are usually repeats but may differ in a detail not shown here. Equal values may be shown once.

Test system: Fibroblast
Assay: Multiplex assay against human fibroblast
Format: toxicity, cell-based
Settings: 10 µM, compound concentration 10 uM
Method in brief: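 Per cents of healthy-nucleus cells form the tubulin, mitochondrial-mass and membrane-permeability phenotype values. Live cells were stained at seeding with Hoechst33342, BioTracker Green Microtubule Cytoskeleton Dye, MitoTracker Red and Annexin V Alexa Fluor 680. After compound addition they were imaged on a CQ1 microscope at 37°C and 5% CO2, and CellPathfinder machine-learning gating split them into Hoechst high-intensity objects or normal cells, normal cells into healthy, pyknosed or fragmented nuclei, and pyknosed cells into mitotic or apoptotic.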

## CN1C(=O)c2sccc2N(C)c2nc(Nc3ccc(S(N)(=O)=O)cc3)ncc21
12 h, replicate 1
  Population Apoptotic (%): 73% and 80%
  Population Fragmented Nuclei (%): 30% and 28%
  Population Healthy Nuclei (%): 50% and 56%
  Population Hoechst High Intensity Objects (%): 9% and 15%
  Population Membrane Permeable-Phenotype (%): 7% and 4%
  Population Mitochondria Different-Phenotype (%): 7%
  Population Mitotic Cells (%): 26% and 20%
  Population Normal (%): 90% and 84%
  Population Pyknosed Nuclei (%): 18% and 14%
  Population Tubulin-Different-Phenotype (%): 3% and 7%
  Total Cell Count: 224 and 198
12 h, replicate 2
  Population Fragmented Nuclei (%): 52%
  Population Healthy Nuclei (%): 36% and 33%
  Population Hoechst High Intensity Objects (%): 32% and 34%
  Population Membrane Permeable-Phenotype (%): 13% and 8%
  Population Mitochondria Different-Phenotype (%): 13% and 0%
  Population Mitotic Cells (%): 42% and 100%
  Population Normal (%): 67% and 65%
  Population Pyknosed Nuclei (%): 11% and 13%
  Population Tubulin-Different-Phenotype (%): 4% and 0%
  Total Cell Count: 91 and 55
24 h, replicate 1
  Population Apoptotic (%): 55% and 72%
  Population Fragmented Nuclei (%): 23% and 27%
  Population Healthy Nuclei (%): 60% and 52%
  Population Hoechst High Intensity Objects (%): 14% and 16%
  Population Membrane Permeable-Phenotype (%): 8%
  Population Mitochondria Different-Phenotype (%): 2%
  Population Mitotic Cells (%): 44% and 27%
  Population Normal (%): 85% and 83%
  Population Pyknosed Nuclei (%): 15% and 20%
  Population Tubulin-Different-Phenotype (%): 5% and 3%
  Total Cell Count: 219 and 217
24 h, replicate 2
  Population Apoptotic (%): 45% and 50%
  Population Fragmented Nuclei (%): 59% and 52%
  Population Healthy Nuclei (%): 23% and 36%
  Population Hoechst High Intensity Objects (%): 33% and 37%
  Population Membrane Permeable-Phenotype (%): 0%
  Population Mitochondria Different-Phenotype (%): 6% and 0%
  Population Mitotic Cells (%): 54% and 50%
  Population Normal (%): 66% and 62%
  Population Pyknosed Nuclei (%): 17% and 11%
  Population Tubulin-Different-Phenotype (%): 6% and 15%
  Total Cell Count: 96 and 58
